ARFGAP1 inhibitor: inhibitors of rat ARFGAP1 GAP activity, primary screen, biochemical, fluorescence polarization, GDP tracer; inhibition, % at 16.5 µM; actives 0.26% (n = 360,000); ADP-ribosylation factor GTPase-activating protein 1 (Rattus norvegicus), Q62848; Arfgap1-stimulated ARF1 GTP hydrolysis, GDP FP detection;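 active = inhibition above a per-plate limit, mean inhibition of low control wells plus 3 SD, cut at about 25% in these data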
Target sequence (Q62848 1-136 limits assumed): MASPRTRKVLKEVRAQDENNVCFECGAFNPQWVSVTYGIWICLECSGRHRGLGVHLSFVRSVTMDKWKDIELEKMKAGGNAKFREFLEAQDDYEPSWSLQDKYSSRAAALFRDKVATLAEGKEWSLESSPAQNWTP
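Repeats: one replicate per compound; assay system: rat Arfgap1 catalytic domain, aa 1-136; times: enzyme reaction 120 min at 25 °C after 20 min preincubation; detection: FP of antibody-bound GDP Alexa 633 tracer, ex 620/em 688 nm; benchmarks: high control wells lacking Arfgap1, low control full reaction with DMSO; reagent: human ARF1(Δ1-17)-GTP substrate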
ASAP1 inh: inhibitors of human ASAP1 ArfGAP activity, primary screen, biochemical, fluorescence polarization; actives 0.19% (n = 360,000); ASAP1-stimulated ARF1 GTP hydrolysis, GDP FP detection; inhibition, % at 16.5 µM; in the data active = inhibition above about 25%
TDP2 inh: human TDP2 enzyme inhibitors, primary screen, biochemical, epi absorbance, recombinant enzyme; inhibition, % at 12.8 µM; T5PNP hydrolysis, p-nitrophenol absorbance 415 nm; AID 720702, 2013; actives 0.34% (n = 370,000); Tyrosyl-DNA phosphodiesterase 2 (Homo sapiens), O95551;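 active = inhibition above the mean of all tested compounds plus 3 SD, set per campaign, cut at about 25% in these data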
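Assay system: recombinant human TDP2 / Reagent: T5PNP substrate at 5 mM, a TopII-DNA adduct mimic / Measured by: epi absorbance from released p-nitrophenol / Evaluation: % inhibition relative to enzyme-containing and enzyme-free wells / Control set: enzyme-free and DMSO wells / Replicates: each compound tested once, singlicate / Schedule: enzyme reaction with compound for 2 h at 37 °C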
Casp6 inh: human caspase-6 inhibitors, primary screen, biochemical, VEID-R110 fluorescence, single point, set 2; purified caspase-6, Z-VEID-R110 cleavage fluorescence; actives 0.53% (n = 350,000); inhibition, % at 12.5 µM; P55212; AID 686996, 2013;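 active = mean inhibition across replicates at least about 35%, with every replicate also reaching that limit, limit read from the data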
Target sequence (P55212 24-179 limits assumed): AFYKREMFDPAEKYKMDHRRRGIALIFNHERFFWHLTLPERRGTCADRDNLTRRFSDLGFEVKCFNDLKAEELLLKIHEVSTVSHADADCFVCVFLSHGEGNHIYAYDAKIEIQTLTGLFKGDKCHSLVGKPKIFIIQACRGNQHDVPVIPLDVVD
Target sequence (P55212 194-293 limits assumed): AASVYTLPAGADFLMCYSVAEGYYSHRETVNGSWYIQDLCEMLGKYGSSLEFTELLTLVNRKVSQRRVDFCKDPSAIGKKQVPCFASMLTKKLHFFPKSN
LEDGF integ inh: blockers of LEDGF/p75-dependent integrase strand transfer – biochemical, TR-FRET, high throughput, primary screen; HIV-1 integrase (with human LEDGF/p75); TR-FRET IN-LEDGF/p75 DNA integration, Eu/Cy5; inhibition, % at 3.7 µM; actives 0.64% (n = 370,000);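 active = inhibition above the screen-wide mean plus 3 SD, cut at about 13% in these data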;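 also: signal is the Cy5 over europium emission ratio at 671 and 618 nm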
IN multimer act: HIV-1 IN multimer formation enhancers, counter-screen for LEDGF/p75 integration inhibitor project, biochemical, TR-FRET; shares compounds with LEDGF integ inh; TR-FRET HIV-1 integrase multimerization; activation, % at 7.7 µM; actives 17% (n = 2,000); AID 1053131, 2014; in the data active = activation above about 8.9%
TR-FRET interf: TR-FRET optical interference artefacts, confirmation, artefact control for LEDGF/p75-dependent integration inhibitor project, biochemical, HIV-1 IN multimerization. shares compounds with LEDGF integ inh. TR-FRET optical interference counterscreen. inhibition, % at 7.7 µM. 2,000 tested, under 10 active;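 active = inhibition above the mean over all tested compounds plus 3 SD, which no compound reached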
IN-LEDGF confirm: inhibitors of HIV-1 IN-LEDGF/p75 DNA integration, confirmation, biochemical, TR-FRET; shares compounds with LEDGF integ inh; TR-FRET LEDGF/p75-dependent HIV-1 integration; inhibition, % at 3.7 µM; actives 36% (n = 2,000); AID 1053136, 2014; in the data active = inhibition above about 14%
Hits are given with their value; n = inactive; x = no result shown. Sampled rows, rich in hits. Any-hit rate of the full collection: about 1.3%.

SMILES	ARFGAP1 inhibitor	ASAP1 inh	TDP2 inh	Casp6 inh	LEDGF integ inh	IN multimer act	TR-FRET interf	IN-LEDGF confirm
C[C@H]1CN([C@@H](C)CO)C(=O)CCCn2nncc2CO[C@@H]1CN(C)S(=O)(=O)c1ccc(Oc2ccccc2)nc1	n	n	n	n	26	n	n	n
CC(=O)NC(CC(=O)Nc1ccc(S(=O)(=O)N2CCCCC2)cc1)c1ccccc1 (stereo unspecified)	n	n	n	n	n	x	x	x
COc1c(-c2ccc(O)cc2)oc2cc(O)cc(O)c2c1=O	n	n	n	n	15.4	n	n	44.8
O=C1c2ccccc2C(=O)N1/N=C/c1ccc(O)c(O)c1	n	n	n	x	30.3	22.7	n	58.6
COc1cc(NC(=O)[C@H]2CSCN2C(=O)[C@@H]2CCC(=O)N2)cc(OC)c1OC	n	n	n	n	n	x	x	x
CCn1nc(C(=O)NNC(=O)c2ccc(OC(F)F)cc2)c2ccccc2c1=O	n	n	n	n	n	x	x	x
O=C(c1ccc(=O)oc1)N1CCOCC1	n	n	n	x	29.2	n	n	58.3
CCOc1ccc(CCN2C(=O)CCC2(C)C(=O)NC(C)CC)cc1OCC (stereo unspecified)	n	n	n	n	n	x	x	x
COc1ncnc2c1ncn2CCCNc1ccc(C)c(C)c1	n	n	n	n	n	x	x	x
Nc1c(C(=O)Nc2ccccc2F)sc2nc(-c3ccco3)ccc12	n	n	n	x	n	x	x	x
CN(C)C(=O)[C@@H]1[C@@H](CO)[C@@H]2Cn3c(ccc(-c4cncnc4)c3=O)[C@@H]2N1Cc1ccccc1F	x	x	x	n	x	x	x	x
Cc1ccc2nc3c(cc(S(=O)(=O)c4ccccc4)c(=N)n3Cc3ccco3)c(=O)n2c1	n	n	n	n	18.4	n	n	n
O=C(COc1ccccc1[N+](=O)[O-])NCCC1=CCCCC1	n	n	n	n	18	n	n	n
Nc1cc(=O)[nH]c(SCC(=O)Nc2cccc([N+](=O)[O-])c2)n1	n	n	n	n	56	n	n	n
O=C(O)c1ccc(-n2c(-c3cc(-c4ccco4)[nH]n3)n[nH]c2=S)cc1	n	n	n	x	53	10	n	42
O=C1OC(/C=C/c2ccc(Cl)cc2)=NC/1=C/c1ccco1	n	n	n	x	17.3	n	n	n
Cc1cc(C(=O)NNc2c(Cl)cccc2Cl)n(C(C)(C)C)n1	n	n	n	n	n	x	x	x
CCN(CC)CCCNC(=O)c1cc2c(-c3cccc(OC)c3)nn(C)c2s1	n	n	n	n	n	x	x	x
S=c1[nH]nc(-c2ccco2)n1/N=C/C=C/c1ccco1	n	n	n	70.2	21.1	15.9	n	74.0
Cc1ccc(C(=O)N/C(=C/c2ccco2)C(=O)N2CCCCCC2)cc1	n	n	n	n	n	x	x	x
CCN=C1S/C(=C\c2ccc(OCC)c(OC)c2)C(=O)N1CC	n	n	n	x	n	x	x	x
CCc1nonc1NC(=O)c1oc2cc(C)c(C)cc2c1C	n	n	n	n	n	x	x	x

Screens as filed in PubChem.
